≈ marks a conversion by molar mass, not a printed value. Where only a bound is given, the exact number is not on record here.

The nature of assay [1]: Induction of apoptosis in human HepG2 cells assessed as early apoptotic cells at 2 times antiproliferative IC50 after 48 hrs by Annexin-V FITC/propidium iodide staining based fluorescence microscopic method (reference value: 0.6%). Format: functional.
Assay [2] in a line: Growth inhibition of human SW620 cells after 72 hrs by MTT assay. The format is functional, cell-based. The note with it: SW-620, 72 h. Put shortly: (§1)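 Monolayers in DMEM with 10% FBS, 2 mM L-glutamine and penicillin/streptomycin, 37 °C, 5% CO2; 5000 cells/well seeded day 0. Compounds added as five 10-fold dilutions (0.01–100 µM), DMSO ≤0.1%, for 72 h. MTT absorbance converted to percentage growth (NIH formulas); IC50 by linear regression between bracketing concentrations, highest concentration reported with ">" when not reached. Quadruplicate points, three experiments.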
On the technique in general: Tetrazolium assays rely on reduction of a dye to a coloured formazan, in cell work by metabolically active cells.

Assay [3] can be described thus: Growth inhibition of human CFPAC-1 cells after 72 hrs by MTT assay. The format is functional, cell-based. The note with it: CFPAC-1, 72 h. An outline of the steps:
as §1

Assay [4] in a line: Growth inhibition of human HepG2 cells after 72 hrs by MTT assay. The format is functional, cell-based. The note with it: HepG2, 72 h. Put shortly:
as §1

Assay [5] in a line: Induction of apoptosis in human HepG2 cells assessed as secondary necrotic cells at 2 times antiproliferative IC50 after 48 hrs by Annexin-V FITC/propidium iodide staining based fluorescence microscopic method (reference value: 5.2%). The format is functional.
A short description of assay [6]: Induction of apoptosis in human HepG2 cells assessed as viable cells at 2 times antiproliferative IC50 after 48 hrs by Annexin-V FITC/propidium iodide staining based fluorescence microscopic method (reference value: 94.2%). Format: functional.
Assay [7] in a line: Induction of apoptosis in human HepG2 cells assessed as late apoptotic cells at 2 times antiproliferative IC50 after 48 hrs by Annexin-V FITC/propidium iodide staining based fluorescence microscopic method (reference value: 0%). Format: functional.
Assay [8] is described as follows: Growth inhibition of human A549 cells after 72 hrs by MTT assay. The note with it: A549, 72 h. Format: functional, cell-based. An outline of the steps: as §1
Another assay deals with HepG2. The experiment in a line: Selectivity index, ratio of IC50 for […] cells to IC50 for human HepG2 cells. The format is functional.
Assay [9] is described as follows: Growth inhibition of human HeLa cells after 72 hrs by MTT assay. The format is functional, cell-based. Put shortly:
as §1

The next assay has as its system Enterococcus faecalis. The experiment in a line: Antibacterial activity against Enterococcus faecalis after 16 to 20 hrs by broth microdilution method. The format is functional. An outline of the steps:
(§2)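 Broth microdilution per CLSI in cation (Ca2+, Mg2+)-adjusted Mueller-Hinton broth; compounds in serial two-fold dilutions, 256–0.25 µg/mL; direct colony suspension inoculum, final 5 x 10^5 CFU/mL; 35 ± 2 °C, 16–20 h, ambient air. MIC is the lowest concentration completely inhibiting visible growth versus growth control; with trailing, endpoint read at ≥80% growth reduction. E. coli ATCC 25922 and P. aeruginosa ATCC 27853 served as QC.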
For orientation: In broth dilution the organism is exposed to a series of concentrations in liquid medium.

The test system of another assay is Escherichia coli. The assay is described as follows: Antibacterial activity against Escherichia coli ATCC 25925 after 16 to 20 hrs by broth microdilution method. The format is functional. The note with it: read-out: MIC=>80. An outline of the steps:
as §2

The subject of the next assay is Acinetobacter baumannii. The experiment in a line: Antibacterial activity against Acinetobacter baumannii ATCC 19606 after 16 to 20 hrs by broth microdilution method. Format: functional. Put shortly:
as §2

The nature of assay [10]: Growth inhibition of human WI38 cells after 72 hrs by MTT assay. The note with it: WI-38, 72 h. The format is cell-based. An outline of the steps: as §1
For another assay, the system named is Staphylococcus aureus. The experiment in a line: Antibacterial activity against Staphylococcus aureus ATCC 25923 after 16 to 20 hrs by broth microdilution method. Format: functional. An outline of the steps: as §2
For the next assay, the system named is Klebsiella pneumoniae. The assay is described as follows: Antibacterial activity against ESBL-producing Klebsiella pneumoniae ATCC 27736 after 16 to 20 hrs by broth microdilution method. The format is functional. Put shortly:
as §2

The test system of another assay is Pseudomonas aeruginosa. The assay is described as follows: Antibacterial activity against Pseudomonas aeruginosa ATCC 27853 after 16 to 20 hrs by broth microdilution method. The format is functional. Put shortly:
as §2

The next assay concerns A549. The experiment in a line: Selectivity index, ratio of IC50 for […] cells to IC50 for human A549 cells. Format: functional.

For the compound `O=c1cc(Cn2cc(Cn3ccc4cc(I)ccc43)nn2)c2ccc(O)cc2o1`, the Activity came to 5.8% in [1], 0% in [5], 85% in assay [6] and 9.2% in assay [7]. Besides, the IC50 in [2] amounted to 34.3 µM; in assay [3] it was 29.9 µM; in assay [4], 8.57 µM; in assay [8], 28.6 µM; in assay [9], 14.2 µM. In addition, the “Ratio IC50” value in the assay with HepG2 was 3.
For `Cc1ccc(S(=O)(=O)NCc2cn(Cc3cc(=O)oc4cc(O)ccc34)nn2)cc1`, the MIC80 in the assay with Enterococcus faecalis is 64 µg/mL (≈ 150 µM); with Acinetobacter baumannii it was more than 256 µg/mL; in the assay on Staphylococcus aureus it was 256 µg/mL (≈ 600 µM); in the assay with Klebsiella pneumoniae, more than 256 µg/mL; in the assay with Pseudomonas aeruginosa, more than 256 µg/mL. Moreover, the IC50 in assay [2] came out at 92.2 µM; in [3], 68.9 µM; in assay [4] it was 29.8 µM; in [8], 46.4 µM; in assay [10], 0.03 µM; in assay [9], 55.7 µM. Moreover, the MIC with Escherichia coli is more than 256 µg/mL.
Consider `O=c1cc(Cn2cc(-c3cc(F)cc(F)c3)nn2)c2ccc(O)cc2o1`, for which the IC50 in [2] was 66.7 µM; in assay [3], more than 100 µM; in assay [4] it was 38.9 µM; in assay [8], 21.1 µM; in [9] it was 27.6 µM. Besides, the “Ratio IC50” value with A549 is reported as more than 4.
In the case of `CCCC1CCC(c2ccc(-c3cn(Cc4cc(=O)oc5cc(O)ccc45)nn3)cc2)CC1` (stereo not given), the MIC80 against Enterococcus faecalis is 64 µg/mL (≈ 144 µM); in the assay on Acinetobacter baumannii, more than 256 µg/mL; against Staphylococcus aureus it was more than 256 µg/mL; with Klebsiella pneumoniae it was more than 256 µg/mL; against Pseudomonas aeruginosa, more than 256 µg/mL. Further, the IC50 in assay [2] was 37.5 µM; in assay [3] it was 52.8 µM; in assay [4], 30.4 µM; in [8], 41 µM; in [10], 7.91 µM; in assay [9], 34.3 µM. In addition, in the assay on Escherichia coli, the MIC was more than 256 µg/mL.
Take `CCCCCCc1ccc(-c2cn(Cc3cc(=O)oc4cc(O)ccc34)nn2)cc1`: the MIC80 against Enterococcus faecalis is 16 µg/mL (≈ 39.7 µM); in the assay on Acinetobacter baumannii, more than 256 µg/mL; against Staphylococcus aureus it was more than 256 µg/mL; in the assay on Klebsiella pneumoniae it was more than 256 µg/mL; against Pseudomonas aeruginosa, more than 256 µg/mL. Besides, the IC50 in [2] was 36.8 µM; in assay [3], more than 100 µM; in assay [4] it was 9.16 µM; in [8], 8.87 µM; in [10], 14 µM; in [9] it was 8.73 µM. In addition, in the assay with Escherichia coli, the minimum inhibitory concentration (MIC) is more than 256 µg/mL.
In the case of `CCCCCCCCc1cn(Cc2cc(=O)oc3cc(O)ccc23)nn1`, the MIC80 in the assay with Enterococcus faecalis is 256 µg/mL (≈ 720 µM); against Acinetobacter baumannii it was more than 256 µg/mL; against Staphylococcus aureus, more than 256 µg/mL; in the assay with Klebsiella pneumoniae, more than 256 µg/mL; in the assay with Pseudomonas aeruginosa, more than 256 µg/mL. Besides, the IC50 in assay [2] was 50.9 µM; in [3], 62.6 µM; in [4], 34.2 µM; in [8] it was 46 µM; in assay [10] it was 43.4 µM; in [9] it was 35.1 µM. Moreover, the MIC in the assay with Escherichia coli was more than 256 µg/mL.
On to `O=c1cc(Cn2cc(CCc3ccccc3)nn2)c2ccc(O)cc2o1`, for which the IC50 in [2] was 84.4 µM; in assay [3] it was more than 100 µM; in [4], 50.5 µM; in assay [8], 24.8 µM; in assay [9], 35.1 µM. The “Ratio IC50” value with A549 is more than 4.

A word on the IC50: it is the point on the concentration scale where inhibition reaches its midpoint. Read a low IC50 as greater potency in that assay. As usually defined, the MIC80 is the lowest concentration that inhibits either 80% of growth or 80% of the strains tested, depending on the study. A high value points to weaker potency. What is called MIC is the least concentration at which growth counts as inhibited.

The values are drawn from ChEMBL document CHEMBL3875169, “Synthesis, in vitro anticancer and antibacterial activities and in silico studies of new 4-substituted 1,2,3-triazole-coumarin hybrids” (Eur J Med Chem, 2016).
